In the library only some 2.9% were active in any assay of this set; here they are far more common.
HCV NS3 hel inh: inhibitors of Hepatitis C virus NS3 helicase; 0.56% of 290,000 active; AID 1800; NS3 helicase DNA unwinding, Cy5 molecular beacon fluorescence; inhibition, % at 10.9 µM;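 active means inhibition above the mean of all tested compounds plus 3 SD, set per campaign, cut at about 35% in these data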;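 further: 0% = DMSO wells and 100% = thioflavine S control wells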
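Assay system: hepatitis C virus NS3 helicase domain fragment enzyme. Also added: annealed dual-labelled DNA beacon duplex, ATP-started. Timing: 1 h reaction at 25 °C, ATP-initiated. Technique: Cy5 fluorescence at 0 and 60 min, beacon hairpin quenching. Evaluation: % inhibition of unwinding. Replication: one well per compound.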
APOBEC3A inh: blocks human APOBEC3A ssDNA deamination; recombinant A3A, FAM/TAMRA ssDNA deamination fluorescence; P31941; AID 493011; inhibition, % at 20 µM; 0.41% of 330,000 active;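 active means at least 40% inhibition at 20 µM here, with at most 30% in a related deaminase screen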;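 further: plate controls were A3A with DMSO for no effect and wells lacking A3A enzyme for full effect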
Target sequence (P31941 whole entry, looked up): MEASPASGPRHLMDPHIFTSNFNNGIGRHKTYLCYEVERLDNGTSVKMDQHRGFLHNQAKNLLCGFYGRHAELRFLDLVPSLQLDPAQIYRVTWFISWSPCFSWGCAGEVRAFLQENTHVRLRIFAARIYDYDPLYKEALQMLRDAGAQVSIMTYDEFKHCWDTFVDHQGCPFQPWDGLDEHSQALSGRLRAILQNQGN
HCV core dimer: HCV core protein dimerization inhibition | TR-FRET GST/Flag-core106 dimerization, 1536-well | inhibition, % at 5 µM | 0.33% of 300,000 active;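 active means inhibition above the mean of all tested compounds plus 3 SD, set per screening campaign, cut at about 45% in these data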
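Assay system: Tagged HCV core106 pair (GST and Flag) | Buffer or medium: KF-containing HEPES buffer, pH 7.45, DTT, CHAPS, BSA | Also added: Eu donor and XL665 acceptor anti-tag antibodies | Dosing: One concentration, 5 µM, in 0.5% DMSO | Timing: 4 h at 22.5 °C | Technique: TR-FRET 671 and 617 nm emission | Repeats: Singlicate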
ABHD5 PLIN5 PPI: ABHD5-PLIN5 protein interaction inhibition; inhibition, % at 4 µM; Split G. princeps luciferase complementation, luminescence, 4 h; 0.78% of 360,000 active; Q00G26+Q8WTS1;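 active means inhibition above the mean inhibition across every tested compound plus 3 SD, cut at about 22% in these data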;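 further: 0% = DMSO only wells and the 100% control is not disclosed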
PRMT1 inh: blocks human protein arginine methyltransferase 1 | recombinant PRMT1, activity-based probe fluorescence polarization | Q99873 | inhibition, % at 2.79 µM | AID 652257 | 1.3% of 370,000 active;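 active means inhibition above about 21% made by adding two undisclosed values, limit read from the data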
APOBEC3G inh: APOBEC3G (human) deaminase inhibition; Q9HC16; recombinant A3G, ssDNA deamination FAM/TAMRA fluorescence; 0.28% of 330,000 active; inhibition, % at 20 µM;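 active means inhibition of at least 40% at 20 µM, with no more than 30% in the related APOBEC3A deaminase screen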;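 further: plate controls were DMSO wells with A3G for no effect and wells lacking A3G enzyme for full effect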
ABHD5 PLIN5 conf: confirmation of human ABHD5-PLIN5 interaction inhibitors. shares compounds with ABHD5 PLIN5 PPI. biochemical ABHD5-PLIN5 interaction, luminescence. inhibition, % at 4 µM. 67% of 2,200 active; in the data active means inhibition above about 23%;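 further: 0% = DMSO vehicle wells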
HNF4 counter: counter-screen for ABHD5-PLIN5 inhibitors: HNF4 split-luciferase | shares compounds with ABHD5 PLIN5 PPI | HNF4 dimerization, luminescence, biochemical | inhibition, % at 4 µM | 77% of 2,200 active | AID 651674;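 active means mean inhibition across replicate wells exceeding the computed hit threshold, cut at about 13% in these data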;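 further: light from luciferase halves that rejoin when HNF4 fusion proteins dimerize; 0% = DMSO only wells and the 100% control is not given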
Numbers without * were called inactive; / = not tested or not shown.

SMILES	HCV NS3 hel inh	APOBEC3A inh	HCV core dimer	ABHD5 PLIN5 PPI	PRMT1 inh	APOBEC3G inh	ABHD5 PLIN5 conf	HNF4 counter
COc1ccc(CCN2C(=O)CSC2c2ccc(F)cc2)cc1 (centres undefined)	-7.0	-3.5	-1.7	-5.7	6.5	-8.1	/	/
CN(C)/C=C(\C#N)C(N)=C(C#N)C#N	4.1	6.4	-5.5	-2.4	-4.0	1.2	/	/
CCCCC(=O)NC(c1ccc(N(C)C)cc1)c1ccc2cccnc2c1O (centres undefined)	27.2	-0.3	2.7	23.4*	-2.9	-8.2	17.0	3.9
C=CCN=C1NC(c2ccccc2C(F)(F)F)C(C(=O)OC)=C(C)N1Cc1ccc(C(F)(F)F)cc1 (centres undefined)	/	/	/	/	-0.8	/	/	/
CCn1c(SCC(=O)N/N=C/C=C/c2ccco2)nnc1-c1ccc(OC)cc1	17.1	6.3	-9.6	30.1*	6.2	1.8	17.4	40.0*
CC(C)N1C/C(=C/c2cccnc2)C(=O)/C(=C/c2cccnc2)C1	-3.3	/	/	41.5*	2.2	/	85.8*	66.9*
Cc1ccc(S(=O)(=O)c2ccc([N+](=O)[O-])cn2)cc1	-14.6	0.0	7.5	48.5*	34.5*	-4.7	74.6*	112.3*
Cc1cc(C)c2nc(-c3ccccn3)cc(C(=O)NCc3ccco3)c2c1	19.2	35.7	68.9*	45.1*	-0.6	14.1	21.3	25.6*
Cc1ccc(S(=O)(=O)NCCC(=O)Nc2cccc(Cl)c2)cc1	-10.1	3.0	0.5	3.8	-0.4	-6.7	/	/
S=c1[nH]nc(-c2cc(-c3ccccc3)n[nH]2)n1/N=C/c1ccccc1	-7.5	-4.0	5.9	-3.8	3.4	17.8	/	/
O=C(C[n+]1ccc2ccccc2c1)c1ccc2ccc3ccccc3c2c1	/	/	/	27.8*	-2.9	/	9.7	3.8
COC(=O)c1ccc(C2/C(=C(\O)c3ccc4c(c3)OCCO4)C(=O)C(=O)N2c2nnc(C)s2)cc1 (centres undefined)	13.4	1.1	-2.9	-6.5	-2.3	1.2	/	/
CN(C)CCOCCOc1ccc(Cl)cc1C(C)(C)C	-29.1	4.9	-19.5	23.1*	-1.1	0.1	9.8	1.4
COc1ccc(N2CCN(C(=O)c3cn(CC4CCCCC4)nn3)CC2)cc1	-5.1	-3.8	12.6	4.5	-1.8	-3.3	/	/
O=C1Nc2ccc(Br)cc2/C1=C/C(=O)c1ccccc1	/	/	/	85.3*	10.5	/	87.6*	80.3*
CNC(=O)OCc1cocc1COC(=O)NC	/	/	/	0.9	-5.8	/	/	/
Cn1cc(C=CC(=O)O)c2nccnc21	/	/	/	6.7	1.3	/	/	/
O=C(N/N=C/c1cccc(Br)c1)C1CC(=O)N(c2ccccc2)C1 (centres undefined)	-2.5	-3.5	8.8	3.7	-1.5	-12.5	/	/
CCN(CC(=O)Nc1ccc(NC(C)=O)cc1)C(=O)CSCC(=O)Nc1ccc(C)cc1	/	10.4	-0.4	-6.5	-0.5	-11.8	/	/
CCCCC1C(=O)N(c2ccccc2)N(c2ccc(O)cc2)C1=O (centres undefined)	/	-2.1	-2.5	96.6*	20.7	-1.2	82.2*	100.3*
CC(C)(C)c1ccc(/C=C/C(=O)Nc2cccnc2)cc1	-18.7	0.2	10.1	-6.0	5.4	16.2	/	/
Cc1cccc(Cn2cc(/C=C/[N+](=O)[O-])c3ccccc32)c1	3.5	0.5	4.6	25.0*	-1.6	-4.9	90.8*	86.0*
CN(CC1COc2ccccc2O1)C(=O)CSc1ncccn1 (centres undefined)	/	-2.3	/	-0.2	3.1	-3.3	/	/
O=c1c2c(-c3ccccc3)csc2nc2c3ccccc3c(NCCN3CCOCC3)nn12	-75.8	/	/	23.4*	5.8	/	10.8	5.2
CN(C)CCCN(C(=O)c1ccco1)c1nc2ccc(Br)cc2s1	-24.8	2.9	-3.2	24.7*	-3.7	-2.9	17.3	6.7
Cc1cccc(OCCSc2nc3ccccc3n2CCC(=O)O)c1	12.7	2.3	-12.4	-4.9	4.8	0.6	/	/
CN(C)c1ccc(-c2ccnc3c2CC(C)(C(=O)NCc2ccco2)O3)cc1 (centres undefined)	/	/	/	0.9	1.2	/	/	/
